Source: paper PMC11066147 (Heliyon, 2024)
“Also recorded” adds a separate entry of the source.

Key:
PfHsp70-z = biological target: T1, PfHsp70-z (Plasmodium falciparum, UniProt Q8IC01); settings: previous study, ref [10], cited from earlier work
T1 sequence (Q8IC01 1-873): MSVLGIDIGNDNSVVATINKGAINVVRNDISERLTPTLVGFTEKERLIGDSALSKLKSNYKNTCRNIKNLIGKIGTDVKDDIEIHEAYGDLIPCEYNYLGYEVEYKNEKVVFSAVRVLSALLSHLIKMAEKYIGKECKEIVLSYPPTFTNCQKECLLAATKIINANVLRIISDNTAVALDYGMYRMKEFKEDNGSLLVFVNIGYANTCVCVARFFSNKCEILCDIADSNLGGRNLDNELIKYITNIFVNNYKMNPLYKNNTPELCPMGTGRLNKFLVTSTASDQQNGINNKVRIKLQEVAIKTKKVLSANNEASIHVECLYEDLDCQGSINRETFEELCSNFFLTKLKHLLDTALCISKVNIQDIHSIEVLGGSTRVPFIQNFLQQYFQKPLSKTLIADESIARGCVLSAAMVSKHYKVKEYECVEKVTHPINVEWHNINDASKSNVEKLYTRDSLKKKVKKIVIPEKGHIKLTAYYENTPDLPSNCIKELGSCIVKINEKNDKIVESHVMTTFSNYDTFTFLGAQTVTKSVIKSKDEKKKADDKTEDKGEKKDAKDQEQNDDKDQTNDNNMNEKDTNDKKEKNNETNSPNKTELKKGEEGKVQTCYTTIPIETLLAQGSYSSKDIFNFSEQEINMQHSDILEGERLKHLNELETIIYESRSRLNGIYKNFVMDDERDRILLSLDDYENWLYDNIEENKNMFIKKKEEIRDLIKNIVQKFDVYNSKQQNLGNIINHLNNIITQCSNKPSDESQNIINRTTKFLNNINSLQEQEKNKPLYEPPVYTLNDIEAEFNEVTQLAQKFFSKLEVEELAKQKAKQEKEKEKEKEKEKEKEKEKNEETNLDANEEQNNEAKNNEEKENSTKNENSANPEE

PfHsp70-1 [1] = biological target: T2, PfHsp70-1 (Plasmodium falciparum, UniProt Q8IB24); settings: previous study, ref [10], cited from earlier work
T2 sequence (Q8IB24 1-677): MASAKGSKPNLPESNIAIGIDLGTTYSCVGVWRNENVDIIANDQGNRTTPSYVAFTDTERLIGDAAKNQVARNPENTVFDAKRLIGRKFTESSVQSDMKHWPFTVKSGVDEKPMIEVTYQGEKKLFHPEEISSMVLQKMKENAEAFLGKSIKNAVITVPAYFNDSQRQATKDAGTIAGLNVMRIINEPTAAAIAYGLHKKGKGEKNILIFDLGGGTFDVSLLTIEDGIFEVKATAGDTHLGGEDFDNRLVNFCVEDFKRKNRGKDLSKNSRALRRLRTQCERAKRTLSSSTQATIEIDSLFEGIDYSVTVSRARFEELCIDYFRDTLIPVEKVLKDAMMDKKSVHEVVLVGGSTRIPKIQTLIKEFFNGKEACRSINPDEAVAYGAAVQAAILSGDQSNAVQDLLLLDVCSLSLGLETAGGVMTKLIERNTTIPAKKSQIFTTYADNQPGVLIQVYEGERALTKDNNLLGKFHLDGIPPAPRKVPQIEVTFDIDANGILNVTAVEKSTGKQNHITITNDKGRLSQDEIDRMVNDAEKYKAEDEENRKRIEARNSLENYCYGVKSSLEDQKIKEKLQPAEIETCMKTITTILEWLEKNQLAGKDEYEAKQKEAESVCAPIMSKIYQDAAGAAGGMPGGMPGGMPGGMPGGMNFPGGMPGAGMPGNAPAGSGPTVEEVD

proteins = settings: ref [33]; cited from earlier work
DnaK = DnaK (Escherichia coli, UniProt P0A6Y8); settings: SPR; presence of ATP
Sequence of DnaK (P0A6Y8 whole entry): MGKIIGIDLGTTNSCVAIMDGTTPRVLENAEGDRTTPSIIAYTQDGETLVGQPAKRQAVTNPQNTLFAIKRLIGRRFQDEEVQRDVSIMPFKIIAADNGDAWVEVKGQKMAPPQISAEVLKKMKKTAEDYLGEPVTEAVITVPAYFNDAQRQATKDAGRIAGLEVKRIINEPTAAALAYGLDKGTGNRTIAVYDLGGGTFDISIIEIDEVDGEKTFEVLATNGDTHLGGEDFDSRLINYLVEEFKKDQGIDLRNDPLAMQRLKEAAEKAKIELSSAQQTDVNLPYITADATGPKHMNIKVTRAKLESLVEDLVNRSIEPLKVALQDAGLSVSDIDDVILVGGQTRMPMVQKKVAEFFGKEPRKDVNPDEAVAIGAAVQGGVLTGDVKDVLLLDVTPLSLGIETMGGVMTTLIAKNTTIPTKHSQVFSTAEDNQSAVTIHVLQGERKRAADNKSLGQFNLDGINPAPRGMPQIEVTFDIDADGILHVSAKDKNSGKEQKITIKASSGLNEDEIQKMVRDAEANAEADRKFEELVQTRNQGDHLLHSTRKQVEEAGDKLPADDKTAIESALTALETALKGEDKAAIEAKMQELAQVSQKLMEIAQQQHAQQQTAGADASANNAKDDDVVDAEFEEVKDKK

[2] = system: clients from E. coli ΔdnaK52 cells; assay: co-affinity assay coupled to LC-MS, clients from E. coli ΔdnaK52; assay type: binding
[3] = system: clients from E. coli JM109 cells; assay: co-affinity assay coupled to LC-MS, clients from E. coli JM109; assay type: binding
Method in brief: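 Pull-down bait was His-tagged Hsp70 (wild type or linker-swap variant), immobilised on cobalt resin in TBS (10 mM Tris-HCl pH 7.5, 50 mM NaCl, 10 mM imidazole) for 4 h at 4 °C, then washed 5×. E. coli JM109 lysate (prey) was added overnight at 4 °C, followed by 5 washes. Elution used 290 mM imidazole. Eluates were run on silver-stained SDS-PAGE; unique bands were excised and identified by LC-MS.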

PfHsp70-1 [4] = biological target: T2, PfHsp70-1; assay: SPR self-association, immobilised ligand PfHsp70-1; assay type: binding

## GFRNNNMYRF
PfHsp70-z
  effect of nucleotide on peptide binding: nucleotide independent
PfHsp70-z; vs GFRLLLMYRF
  peptide preference: preferentially bind to the Asp-enriched peptide
PfHsp70-1 [1]
  effect of nucleotide on peptide affinity: regulated by ADP/ATP
PfHsp70-1 [1]; vs GFRLLLMYRF
  peptide preference: preferentially bind to the Asp-enriched peptide

## DnaK: E. coli Hsp70, recombinant
proteins
  number of aggregation-prone (unstable) clients: ~180 proteins
DnaK
  effect of ATP on self-association: promoted by ATP
[2]
  association with CH60/GroEL: associated with DnaK within the E. coli ΔdnaK52 cell background
  number of clients bound: 110 clients
  size of another prominent client cluster: above 100 kDa
[3]
  association with CH60/GroEL: not with DnaK
  pI of a further group of clients: around 9.5
  pI of majority of clients: 5.5–6.0
  pI of some unique clients: above 10
  size of most clients: around 50 kDa
[3]; unique relative to the other chaperone
  number of unique clients: 41 clients

## GFRLLLMYRF
PfHsp70-z
  effect of nucleotide on peptide binding: nucleotide independent
PfHsp70-1 [1]
  effect of nucleotide on peptide affinity: regulated by ADP/ATP

## PfHsp70-1: canonical cytosolic Hsp70 chaperone of Plasmodium falciparum, recombinant
PfHsp70-1 [4]
  self-association without nucleotide vs ADP: comparable affinity in the absence of nucleotide and in the presence of ADP
PfHsp70-1 [4]; ATP vs apo- or ADP-states
  effect of ATP on self-association: tenfold increase; also recorded: promoted by ATP
